Measured values reported in ChEMBL document CHEMBL2062401, “New pyrimido[5,4-e]pyrrolo[1,2-c]pyrimidines: synthesis, 2D-QSAR, anti-inflammatory, analgesic and ulcerogenicity studies” (Eur J Med Chem, 2012).

Key:
Rattus norvegicus [1] = test: Antiinflammatory activity in Wistar albino rat assessed as inhibition of carrageenan-induced paw edema at 0.029 mmol/kg, po dosed 1 hr before carrageenan challenge measured 1 hr post carrageenan-induced inflammation; type: functional
Method in brief: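 Wistar albino rats of both sexes, 120–150 g, six per group, food withdrawn the day before. Given orally 0.029 mmol/kg in saline with a few drops of Tween 80, by stomach tube, 1 h before subplantar s.c. carrageenan (0.1 ml of 1%) into the right hind paw. Paw thickness measured at 1, 2, 3 and 4 h against baseline. % inhibition = 100 × (1 − Vt/Vc).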

Rattus norvegicus [2] = test: Gastrointestinal toxicity in Wistar albino rat assessed as incidence of stomach ulceration at 0.029 mmol/kg, po; type: organism-based; conditions: in vivo
Method in brief: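 Rats given single oral dose suspended in saline with few drops Tween 80 (groups of 6); killed under deep ether anaesthesia 5 h after treatment; stomach opened along greater curvature and examined for lesions or bleeding; ulceration expressed as number of rats affected per group.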

Mus musculus [3] = test: Analgesic activity in Swiss albino mouse assessed as inhibition of acetic acid-induced writhing at 0.029 mmol/kg. po dosed 1 hr before acetic acid challenge and measured during 30 mins post acetic acid challenge; type: functional
Method in brief: (§1)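 Swiss albino mice of either sex, 18–22 g, six per group. Oral suspension at 0.029 mmol/kg given 1 h before 0.3 ml of 1% acetic acid i.p. Contractions counted for 30 min, starting 5 min after injection. % protection = (n − n')/n × 100 against control writhing. Potency% = % inhibition of test / % inhibition of indomethacin × 100. Mean ± SEM, ANOVA with post hoc test.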

Mus musculus [4] = test: Analgesic activity in Swiss albino mouse assessed as inhibition of acetic acid-induced writhing at 0.029 mmol/kg. po dosed 1 hr before acetic acid challenge and measured during 30 mins post acetic acid challenge relative to indomethacin; type: functional; conditions: read-out: INH; method in brief: as §1
[5] = Lipophilicity, log P of the compound; type: physicochemical; conditions: octanol/water
Rattus norvegicus [6] = test: Antiinflammatory activity in Wistar albino rat assessed as inhibition of carrageenan-induced paw edema at 0.029 mmol/kg, po dosed 1 hr before carrageenan challenge measured 2 hrs post carrageenan-induced inflammation
Rattus norvegicus [7] = test: Antiinflammatory activity in Wistar albino rat assessed as inhibition of carrageenan-induced paw edema at 0.029 mmol/kg, po dosed 1 hr before carrageenan challenge measured 3 hrs post carrageenan-induced inflammation
Rattus norvegicus [8] = test: Antiinflammatory activity in Wistar albino rat assessed as inhibition of carrageenan-induced paw edema at 0.029 mmol/kg, po dosed 1 hr before carrageenan challenge measured 4 hrs post carrageenan-induced inflammation
Rattus norvegicus [9] = test: Gastrointestinal toxicity in Wistar albino rat assessed as incidence of stomach ulceration at 0.029 mmol/kg, po followed by another two compound doses in second and third days measured on fourth day post dose by acute ulcerogenicity study; type: organism-based; conditions: in vivo
Method in brief: (§2)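 Adult Wistar rats of both sexes, 120–150 g, groups of 6, fasted 20 h; oral dose suspended in 1% Tween (vehicle group 1% Tween); fasted 2 h, fed 2 h, fasted 20 h; further doses on days 2 and 3. Scored: % incidence/10, mean ulcers per rat, mean severity score; ulcer index = sum of the three.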

Rattus norvegicus [10] = test: Gastrointestinal toxicity in Wistar albino rat assessed as stomach ulcer index at 0.029 mmol/kg, po followed by another two compound doses in second and third days measured on fourth day post dose by acute ulcerogenicity study; type: organism-based; conditions: in vivo; method in brief: as §2

Compound	inhibition in vivo at 29 µmol/kg (Rattus norvegicus [1])	Activity (Rattus norvegicus [2])	inhibition in vivo at 29 µmol/kg (Mus musculus [3])	writhing inhibition relative to indomethacin (potency %) at 29 µmol/kg (Mus musculus [4])	logP [5]	inhibition in vivo at 29 µmol/kg (Rattus norvegicus [6])	inhibition in vivo at 29 µmol/kg (Rattus norvegicus [7])	inhibition in vivo at 29 µmol/kg (Rattus norvegicus [8])	Activity (Rattus norvegicus [9])	UI (Rattus norvegicus [10])
O=C(O)c1nc2c(c(=O)[nH]1)C1CCCN1C(=O)N2c1ccccc1 (stereo not drawn)	68%	Toxic	64.7%	97.8%	0.661	56%	66%	72%		
C/C(=N\NC(=O)c1nc2c(c(=O)[nH]1)C1CCCN1C(=O)N2c1ccccc1)c1ccccc1 (stereo not drawn)	61%	Toxic	67.5%	102%	3.28	44%	53%	61%		
O=C(NN=C(c1ccccc1)c1ccccc1)c1nc2c(c(=O)[nH]1)C1CCCN1C(=O)N2c1ccccc1 (stereo not drawn)	44%	Non-toxic	81.9%	124%	5.52	51%	51%	53%		
CCOC(=O)C/C(C)=N/NC(=O)c1nc2c(c(=O)[nH]1)C1CCCN1C(=O)N2c1ccccc1 (stereo not drawn)	45%	Non-toxic	1.17%	1.77%	1.28	41%	47%	52%		
CCO/C=N/NC(=O)c1nc2c(c(=O)[nH]1)C1CCCN1C(=O)N2c1ccccc1 (stereo not drawn)	47%	Non-toxic	24.9%	37.7%	1.44	55%	64%	55%		
CCOC(=O)c1nc2c(c(=O)[nH]1)C1CCCN1C(=O)N2c1ccccc1 (stereo not drawn)	71%	Non-toxic	29.4%	44.5%	2.02	67%	68%	66%		
C/C(=N\NC(=O)c1nc2c(c(=O)[nH]1)C1CCCN1C(=O)N2c1ccccc1)c1ccc(Cl)cc1 (stereo not drawn)	43%	Toxic	62.1%	94%	3.29	50%	51%	57%		
Nc1cc(=O)[nH]n1C(=O)c1nc2c(c(=O)[nH]1)C1CCCN1C(=O)N2c1ccccc1 (stereo not drawn)	50%	Non-toxic	70.3%	106%	0.517	20%	45%	50%		
COc1ccc(/C=N/NC(=O)c2nc3c(c(=O)[nH]2)C2CCCN2C(=O)N3c2ccccc2)cc1 (stereo not drawn)	51%	Non-toxic	71.8%	109%	2.76	21%	44%	47%		
O=C(N/N=C/c1ccc(Cl)cc1)c1nc2c(c(=O)[nH]1)C1CCCN1C(=O)N2c1ccccc1 (stereo not drawn)	54%	Non-toxic	34.8%	52.7%	3.36	32%	44%	38%		
O=C(N/N=C/c1ccccc1O)c1nc2c(c(=O)[nH]1)C1CCCN1C(=O)N2c1ccccc1 (stereo not drawn)	53%	Toxic	68.9%	104%	2.46	34%	46%	47%		
Cc1ccc(-c2cc(C(F)(F)F)nn2-c2ccc(S(N)(=O)=O)cc2)cc1 [CELECOXIB]	54%	Toxic				34%	47%	48%	6.66%	11.13
COc1ccc(/C=N/NC(=O)c2nc3c(c(=O)[nH]2)C2CCCN2C(=O)N3c2ccccc2)cc1O (stereo not drawn)	18%	Non-toxic	43.8%	66.2%	2.42	15%	46%	46%		
Cc1cc(C)n(C(=O)c2nc3c(c(=O)[nH]2)C2CCCN2C(=O)N3c2ccccc2)n1 (stereo not drawn)	58%	Non-toxic	62.1%	94%	1.46	57%	65%	67%		
COc1ccc2c(c1)c(CC(=O)O)c(C)n2C(=O)c1ccc(Cl)cc1 [INDOMETHACIN]	57%	Toxic	66.1%			39%	47%	51%	10%	14.73
Cc1cc(=O)n(C(=O)c2nc3c(c(=O)[nH]2)C2CCCN2C(=O)N3c2ccccc2)[nH]1 (stereo not drawn)	57%	Non-toxic	61%	92.2%	0.772	34%	57%	62%		
CC(C)=NNC(=O)c1nc2c(c(=O)[nH]1)C1CCCN1C(=O)N2c1ccccc1 (stereo not drawn)	26%	Non-toxic	58.8%	89%		23%	35%	36%		
O=C1CC(O)=NN1C(=O)c1nc2c(c(=O)[nH]1)C1CCCN1C(=O)N2c1ccccc1 (stereo not drawn)	68%	Non-toxic	61.9%	93.6%	0.693	44%	49%	65%		
O=C(N/N=C/c1ccccc1)c1nc2c(c(=O)[nH]1)C1CCCN1C(=O)N2c1ccccc1 (stereo not drawn)	68%	Toxic	57.6%	87.2%	3.35	41%	53%	50%		
NNC(=O)c1nc2c(c(=O)[nH]1)C1CCCN1C(=O)N2c1ccccc1 (stereo not drawn)	56%	Toxic	32.2%	48.7%	-0.487	45%	50%	56%		
